Experimental data of several laboratories.
Each line is one published result; the experiments were not run side by side.
PLK4: Serine/threonine-protein kinase PLK4 (PLK4, Homo sapiens, UniProt O00444)
nupG: nupG (Escherichia coli, UniProt P0AFF4)
ADRA2C: Alpha-2C adrenergic receptor (ADRA2C, Homo sapiens, UniProt P18825)
PIK3C3: Phosphatidylinositol 3-kinase catalytic subunit type 3 (PIK3C3, Homo sapiens, UniProt Q8NEB9)

`Oc1ccccc1F` gave a Kd of 20000 µM (Iodotyrosine deiodinase (Haliscomenobacter hydrossis, UniProt F4KU78); binding; fluorescence).
With `C=C(C)[C@@H]1CC=C(C)C(=O)C1` the EC50 was 7.29 µM (OR1A1 (Homo sapiens, UniProt Q9P1Q5); cAMP; agonist; luciferase).
With `COc1ccc2c(c1)c(CC(=O)O)c(C)n2C(=O)c1ccc(Cl)cc1` the EC50 was 12.1 µM (Peroxisome proliferator-activated receptor gamma (Pparg, Mus musculus, UniProt P37238); reporter gene; agonist; luciferase).
With `C[C@H]1Oc2cc(cnc2N)-c2c(nn(C)c2C#N)CN(C)C(=O)c2ccc(F)cc21` the Ki was 0.107 µM (PLK4; cell-free assay; lysate).
With `Nc1nc2c(ncn2[C@@H]2O[C@H](CO)[C@@H](O)[C@H]2O)c(=O)[nH]1` the Kd was 46.7 µM (nupG; binding; ITC).
The Kd of `N[C@H]1C[C@@H](C(=O)O)CC1=C(C(F)(F)F)C(F)(F)F` is reported as 3000 µM (Ornithine aminotransferase, mitochondrial (OAT, Homo sapiens, UniProt P04181); binding; stopped-flow).
For `ON=Cc1ccc(-c2ccc(O)c(F)c2)c(Cl)c1O`, the EC50 was 1.63 µM (Estrogen receptor (ESR1, Homo sapiens, UniProt P03372); reporter gene; agonist; luciferase).
`Nc1ccn([C@@H]2O[C@H](CO)[C@@H](O)[C@H]2O)c(=O)n1` has a Kd of 144 µM (nupG; binding; ITC).
`Nc1nc2c(ncn2[C@@H]2O[C@H](COP(=O)(O)OP(=O)(O)O)[C@@H](OP(=O)(O)OP(=O)(O)O)[C@H]2O)c(=O)[nH]1` has a Kd of 493 µM (pgk (Escherichia coli, UniProt P0A799); binding; ITC).
The Ki of `CCCCN1CCC(COC(=O)c2ccc(N)c(OCF)c2)CC1` is reported as 0.778 µM (ADRA2C; cell-free assay; radioligand).
`CCOc1cc(-c2nncn2C)ccc1Nc1ncc2cc(C)nc(NCC(C)(C)C)c2n1` has a Kd of 0.071 µM (PLK4; binding; competition with immobilised ligand).
For `Nc1ccnc2ccccc12`, the Ki was 81.3 µM (ADRA2C; ligand displacement; radioligand; cell membranes).
With `C[C@]12CC[C@H](O)CC1=CC[C@@H]1[C@@H]2CC[C@]2(C)C(c3cccnc3)=CC[C@@H]12` the Ki was 0.25 µM (Estrogen receptor (ESR1, Homo sapiens, UniProt P03372, Y537C); ligand displacement in cells; radioligand).
The Kd of `CCC(=O)N1CCC(C(=O)N(C)CC(=O)N2CCN(c3nc(-c4cnc(N)nc4C(F)F)nc(N4CCOCC4)n3)CC2)CC1` is reported as 0.405 µM (PIK3C3; binding; competition with immobilised ligand).
`Cc1occc(=O)c1O` gave a Ki of 7.2 µM (Carbonic anhydrase 14 (CA14, Homo sapiens, UniProt Q9ULX7); enzyme activity; inhibitor; stopped-flow).
For `CCOC(=O)[C@@]12C[C@@H]1[C@@H](n1cnc3c(NC)nc(C#Cc4ccc(Cl)s4)nc31)[C@H](O)[C@@H]2O`, the Ki was greater than 10 µM (Nociceptin receptor (OPRL1, Homo sapiens, UniProt P41146); ligand displacement; radioligand).
The Ki of `CCCC[C@H](NC(=O)[C@H](C)c1c(C)[nH]c2ccc(O)cc12)c1ncc(-c2cc3ccccc3nc2OC)[nH]1` is reported as 5.32 µM (Prostaglandin E2 receptor EP3 subtype (PTGER3, Homo sapiens, UniProt P43115); cell-free assay).
The Kd of `C=CC(=O)N1CCC(C(=O)NCC(=O)N2CCN(c3nc(-c4cnc(N)nc4C(F)F)nc(N4CCOCC4)n3)CC2)CC1` is reported as 0.054 µM (PIK3C3; binding; competition with immobilised ligand).
`CN1CCN(c2ccc(Nc3ncc4cc(C#N)c(=O)n(C5CCCC5)c4n3)cc2)CC1` gave an IC50 of greater than 10 µM (Calcium/calmodulin-dependent protein kinase type II subunit beta (CAMK2B, Homo sapiens, UniProt Q13554); enzyme activity; inhibitor).
`CCCNc1nc2ccccc2n1Cc1ccc(Cl)cc1` gave a Ki of 0.434 µM (ADRA2C; ligand displacement; radioligand).
For `OC[C@H]1OC(O)[C@H](O)[C@@H](O)[C@@H]1O` (stereo partly drawn), the Kd was 158 µM (Hexokinase-1 (Homo sapiens, UniProt P19367); binding; MST).
